These results are taken from ChEMBL document CHEMBL3414524, “Synthesis, carbonic anhydrase inhibition and cytotoxic activity of novel chromone-based sulfonamide derivatives” (Eur J Med Chem, 2015).

Some results are limits rather than exact numbers.

Experiment [1] deals with MCF7. In words: Cytotoxicity against human MCF7 cells after 72 hrs by sulforhodamine B assay. The format is functional, cell-based. The note with it: MCF7, 72 h. In short, it runs like this:
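Cells in log phase were plated at 1000-2000 cells/well. After 24 h they were exposed to a range of concentrations for 72 h, then fixed with 10% TCA for 1 h at 4 °C. IC50 came from a Boltzmann sigmoidal nonlinear fit, as the mean of three separate experiments.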

Experiment [2] concerns A549. In words: Cytotoxicity against human A549 cells after 72 hrs by sulforhodamine B assay. The format is functional, cell-based. Particulars: A549, 72 h. In short, it runs like this:
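Cells in log phase were plated at 1000-2000 cells/well. After 24 h they were exposed to a range of concentrations for 72 h, then fixed with 10% TCA for 1 h at 4 °C. Staining used 0.4% SRB in 1% acetic acid for 10 min at room temperature, with the dye solubilized in Tris-HCl and OD read at 564 nm. IC50 came from a Boltzmann sigmoidal nonlinear fit, as the mean of three separate experiments.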

The target of the next experiment is Carbonic anhydrase 1 (Homo sapiens, UniProt P00915). In words: Inhibition of human cytosolic form of carbonic anhydrase-1 assessed as CO2 hydration activity incubated for 15 mins prior to testing by stopped flow method.
Sequence of Carbonic anhydrase 1 (P00915 whole entry): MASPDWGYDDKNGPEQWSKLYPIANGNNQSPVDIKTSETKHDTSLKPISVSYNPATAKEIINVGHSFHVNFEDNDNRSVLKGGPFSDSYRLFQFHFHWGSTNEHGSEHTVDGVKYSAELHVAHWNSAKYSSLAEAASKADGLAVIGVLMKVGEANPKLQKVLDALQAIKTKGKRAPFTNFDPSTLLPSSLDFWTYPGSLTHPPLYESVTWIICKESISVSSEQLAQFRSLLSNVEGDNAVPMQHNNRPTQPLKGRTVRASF
The target in the next experiment is Carbonic anhydrase 2 (Homo sapiens, UniProt P00918). In words: Inhibition of human cytosolic form of carbonic anhydrase-2 assessed as CO2 hydration activity incubated for 15 mins prior to testing by stopped flow method.
The next experiment has as its target Carbonic anhydrase 9 (Homo sapiens, UniProt Q16790). Put plainly: Inhibition of human membrane associated form of carbonic anhydrase-9 assessed as CO2 hydration activity incubated for 15 mins prior to testing by stopped flow method.
The next experiment addresses Carbonic anhydrase 12 (Homo sapiens, UniProt O43570). Put plainly: Inhibition of human membrane associated form of carbonic anhydrase-12 assessed as CO2 hydration activity incubated for 15 mins prior to testing by stopped flow method.
The subject of experiment [3] is MCF7. In words: Induction of apoptosis in human MCF7 cells assessed as early apoptotic cells at 0.72 uM after 24 hrs by annexin V-FITC/propidium iodide staining-based flow cytometric analysis relative to control. Format: functional. In short, it runs like this:
(§1)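 Cells were seeded at 1 x 10^5 cells/ml and held 24 h at 37 °C in 5% CO2, then treated for a further 24 h. They were harvested with 0.25% trypsin, washed twice in Ca2+/Mg2+-free PBS and adjusted to 1 x 10^6 cells/ml. Staining with annexin V-FITC/PI ran 30 min in the dark at room temperature, in binding buffer, with flow cytometry within 1 h. Untreated cells served as control.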

In experiment [4] the test system is MCF7. In words: Induction of apoptosis in human MCF7 cells assessed as late apoptotic cells at 0.72 uM after 24 hrs by annexin V-FITC/propidium iodide staining-based flow cytometric analysis (reference value: 0.01%). The format is functional. In short, it runs like this:
as §1

Experiment [5] concerns MCF7. Put plainly: Induction of apoptosis in human MCF7 cells assessed as necrotic cells at 0.72 uM after 24 hrs by annexin V-FITC/propidium iodide staining-based flow cytometric analysis (reference value: 1.58%). Format: functional. In short, it runs like this: as §1
The subject of experiment [6] is MCF7. Put plainly: Induction of apoptosis in human MCF7 cells assessed as viable cells at 0.72 uM after 24 hrs by annexin V-FITC/propidium iodide staining-based flow cytometric analysis (reference value: 98.41%). Format: functional. The note with it: MCF7, 24 h, read-out: Activity. In short, it runs like this:
as §1

In experiment [7] the test system is A549. Put plainly: Induction of apoptosis in human A549 cells assessed as early apoptotic cells at 0.5 uM after 24 hrs by annexin V-FITC/propidium iodide staining-based flow cytometric analysis (reference value: 1.9%). Format: functional. In short, it runs like this:
as §1

Experiment [8] relates to A549. In words: Induction of apoptosis in human A549 cells assessed as late apoptotic cells at 0.5 uM after 24 hrs by annexin V-FITC/propidium iodide staining-based flow cytometric analysis relative to control. Format: functional. In short, it runs like this: as §1
Experiment [9] concerns A549. In words: Induction of apoptosis in human A549 cells assessed as necrotic cells at 0.5 uM after 24 hrs by annexin V-FITC/propidium iodide staining-based flow cytometric analysis (reference value: 2.04%). The format is functional. In short, it runs like this:
as §1

The subject of experiment [10] is A549. In words: Induction of apoptosis in human A549 cells assessed as viable cells at 0.5 uM after 24 hrs by annexin V-FITC/propidium iodide staining-based flow cytometric analysis (reference value: 96.06%). The format is functional. Particulars: A549, 24 h, read-out: Activity. In short, it runs like this:
as §1

Sequence of Carbonic anhydrase 12 (O43570 whole entry): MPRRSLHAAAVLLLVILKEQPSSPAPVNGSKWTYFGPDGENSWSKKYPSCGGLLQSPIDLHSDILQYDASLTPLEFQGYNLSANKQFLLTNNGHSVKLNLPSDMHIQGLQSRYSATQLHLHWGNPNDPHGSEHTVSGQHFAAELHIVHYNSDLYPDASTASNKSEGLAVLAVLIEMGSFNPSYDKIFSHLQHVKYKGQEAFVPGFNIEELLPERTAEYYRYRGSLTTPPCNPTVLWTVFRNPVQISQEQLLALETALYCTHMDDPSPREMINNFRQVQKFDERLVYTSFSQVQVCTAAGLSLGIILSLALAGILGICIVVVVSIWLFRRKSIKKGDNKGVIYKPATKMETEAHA

On to `CCOC1Oc2ccccc2C(=O)/C1=C/Nc1ccc(S(=O)(=O)Nc2ccccn2)cc1` (centres undefined), for which the 50% inhibitory concentration (IC50) in the experiment with MCF7 [1] is 28.8 µM; in the experiment with A549 [2] it was 39.1 µM. The Ki on Carbonic anhydrase 1 was more than 10 µM; at Carbonic anhydrase 2, more than 10 µM; at Carbonic anhydrase 9, 20.9 nM; at Carbonic anhydrase 12, 62 nM.
On to `NS(=O)(=O)c1ccc(NCc2coc3ccccc3c2=O)cc1`, for which the IC50 in the experiment on MCF7 [1] turned out to be 0.72 µM; in the experiment with A549 [2] it was 0.5 µM. Further, the Ki at Carbonic anhydrase 9 turned out to be 29.8 nM. For the same compound, the Activity is listed as 94.12% in the experiment with MCF7 [3]; 0.72% in the experiment with MCF7 [4]; 0% in the experiment with MCF7 [5]; 74.77% in the experiment on A549 [7]; 1.64% with A549 [8]; 0.06% in the experiment with A549 [9]. Moreover, the viability at 0.72 µM with MCF7 [6] is 5.16%. In the experiment on A549 [10], the viability at 0.5 µM is 23.5%.
`CCOC1Oc2ccccc2C(=O)/C1=C/Nc1ccc(S(N)(=O)=O)cc1` (centres undefined): the values for the half-maximal inhibitory concentration (IC50) in the experiment on MCF7 [1] and in the experiment with A549 [2] were 22.2 µM and 33.4 µM, respectively.
For `CCOC1Oc2ccccc2C(=O)/C1=C/Nc1ccc(S(=O)(=O)Nc2cc(C)on2)cc1` (centres undefined), the IC50 with MCF7 [1] came to 25.8 µM; in the experiment with A549 [2], 57.2 µM. Also, the Ki was more than 10 µM on Carbonic anhydrase 1, more than 10 µM on Carbonic anhydrase 2 and 23.8 nM at Carbonic anhydrase 9.
For `CCOC1Oc2ccccc2C(=O)/C1=C/Nc1ccc(S(=O)(=O)Nc2ncccn2)cc1` (centres undefined), the IC50 was 30.1 µM in the experiment with MCF7 [1] and more than 100 µM in the experiment on A549 [2].
In the case of `CCOC1Oc2ccccc2C(=O)/C1=C/Nc1ccc(S(=O)(=O)Nc2nc(C)cc(C)n2)cc1` (centres undefined), the half-maximal inhibitory concentration (IC50) in the experiment with MCF7 [1] turned out to be 45.6 µM; with A549 [2], 36.4 µM. Besides, the figures for the Ki on Carbonic anhydrase 1, on Carbonic anhydrase 2 and at Carbonic anhydrase 9 were more than 10 µM, more than 10 µM and 37.6 nM, respectively.
Consider `CCOC1Oc2ccccc2C(=O)/C1=C/Nc1ccc(S(=O)(=O)Nc2nccs2)cc1` (centres undefined), for which the figures for the IC50 with MCF7 [1] and in the experiment on A549 [2] were 48.6 µM and more than 100 µM, respectively. In addition, the Ki is more than 10 µM at Carbonic anhydrase 1, more than 10 µM at Carbonic anhydrase 2 and 19.9 nM at Carbonic anhydrase 9.
With `Cc1cc(NS(=O)(=O)c2ccc(NCc3coc4ccccc4c3=O)cc2)no1`, the IC50 with MCF7 [1] was determined as 34.5 µM; with A549 [2] it was 59.7 µM. Further, the results for the Ki on Carbonic anhydrase 1, at Carbonic anhydrase 2 and at Carbonic anhydrase 9 were more than 10 µM, more than 10 µM and 32.1 nM, respectively.
Turning to `O=c1c(CNc2ccc(S(=O)(=O)Nc3ncccn3)cc2)coc2ccccc12`, the figures for the 50% inhibitory concentration (IC50) in the experiment with MCF7 [1] and in the experiment with A549 [2] were more than 100 µM and 85.2 µM, respectively.
Consider `Cc1cc(C)nc(NS(=O)(=O)c2ccc(NCc3coc4ccccc4c3=O)cc2)n1`, for which the IC50 in the experiment on MCF7 [1] turned out to be 93.6 µM; in the experiment on A549 [2], 55.8 µM.
In the same order, the values of `O=c1c(CNc2ccc(S(=O)(=O)Nc3nccs3)cc2)coc2ccccc12` are 58.6 µM and 25.6 µM.
As for `O=c1c(CNc2ccc(S(=O)(=O)Nc3ccccn3)cc2)coc2ccccc12`, the concentration for half-maximal inhibition (IC50) in the experiment on MCF7 [1] and in the experiment on A549 [2] was more than 100 µM in each case.
In the case of `NS(=O)(=O)c1ccc(NC2=NC(=O)/C(=C\c3coc4ccccc4c3=O)S2)cc1`, the IC50 turned out to be 8.91 µM with MCF7 [1] and 2.23 µM in the experiment on A549 [2]. The results for the Ki on Carbonic anhydrase 1 and at Carbonic anhydrase 9 were 0.399 µM and 14.3 nM, respectively.
Turning to `Cc1cc(NS(=O)(=O)c2ccc(NC3=NC(=O)/C(=C\c4coc5ccccc5c4=O)S3)cc2)no1`, the IC50 with MCF7 [1] and in the experiment with A549 [2] was more than 100 µM in each case.
Regarding `O=C1N=C(Nc2ccc(S(=O)(=O)Nc3ncccn3)cc2)S/C1=C/c1coc2ccccc2c1=O`, the results for the IC50 with MCF7 [1] and with A549 [2] were 82.6 µM and more than 100 µM, respectively. Also, the Ki was more than 10 µM on Carbonic anhydrase 1, more than 10 µM at Carbonic anhydrase 2 and 24.7 nM on Carbonic anhydrase 9.
In the case of `Cc1cc(C)nc(NS(=O)(=O)c2ccc(NC3=NC(=O)/C(=C\c4coc5ccccc5c4=O)S3)cc2)n1`, the IC50 with MCF7 [1] and in the experiment on A549 [2] was more than 100 µM each time.
As for `O=C1N=C(Nc2ccc(S(=O)(=O)Nc3nccs3)cc2)S/C1=C/c1coc2ccccc2c1=O`, the half-inhibitory concentration (IC50) in the experiment with MCF7 [1] and in the experiment with A549 [2] was more than 100 µM each time.
As to `O=C1N=C(Nc2ccc(S(=O)(=O)Nc3ccccn3)cc2)S/C1=C/c1coc2ccccc2c1=O`, the IC50 in the experiment with MCF7 [1] was 47.1 µM; in the experiment with A549 [2], more than 100 µM. The Ki at Carbonic anhydrase 1 was more than 10 µM; at Carbonic anhydrase 9 it was 25.6 nM.
The matching figures for `NS(=O)(=O)c1ccc(N2C(=O)/C(=C/c3coc4ccccc4c3=O)N=C2c2ccccc2)cc1`: 11.5 µM, 1.73 µM, 8 µM and 23 nM.
With `Cc1cc(NS(=O)(=O)c2ccc(N3C(=O)/C(=C/c4coc5ccccc5c4=O)N=C3c3ccccc3)cc2)no1`, the concentration for half-maximal inhibition (IC50) was 30 µM in the experiment on MCF7 [1] and more than 100 µM in the experiment on A549 [2]. Moreover, the Ki was more than 10 µM at Carbonic anhydrase 1 and 25.2 nM on Carbonic anhydrase 9.
As for `O=C1/C(=C/c2coc3ccccc3c2=O)N=C(c2ccccc2)N1c1ccc(S(=O)(=O)Nc2ncccn2)cc1`, the results for the concentration for half-maximal inhibition (IC50) in the experiment with MCF7 [1] and with A549 [2] were more than 100 µM and 40.5 µM, respectively.
In the same order, the values of `Cc1cc(C)nc(NS(=O)(=O)c2ccc(N3C(=O)/C(=C/c4coc5ccccc5c4=O)N=C3c3ccccc3)cc2)n1` are 99.7 µM and 63.2 µM.
Consider `O=C1/C(=C/c2coc3ccccc3c2=O)N=C(c2ccccc2)N1c1ccc(S(=O)(=O)Nc2nccs2)cc1`, for which the IC50 in the experiment with MCF7 [1] amounted to 88.5 µM; in the experiment with A549 [2], 88.4 µM.
In the same order, the values of `O=C1/C(=C/c2coc3ccccc3c2=O)N=C(c2ccccc2)N1c1ccc(S(=O)(=O)Nc2ccccn2)cc1` are more than 100 µM and more than 100 µM.
Take `NS(=O)(=O)c1ccc(N2C(=O)/C(=C/c3coc4ccccc4c3=O)N=C2c2ccc(Cl)cc2)cc1`: the values for the IC50 in the experiment on MCF7 [1] and in the experiment on A549 [2] were 24.3 µM and 13.8 µM, respectively. Further, the Ki was more than 10 µM at Carbonic anhydrase 1 and 18.4 nM on Carbonic anhydrase 9.
As to `Cc1cc(NS(=O)(=O)c2ccc(N3C(=O)/C(=C/c4coc5ccccc5c4=O)N=C3c3ccc(Cl)cc3)cc2)no1`, the IC50 in the experiment on MCF7 [1] and in the experiment with A549 [2] was more than 100 µM each time.
For `O=C1/C(=C/c2coc3ccccc3c2=O)N=C(c2ccc(Cl)cc2)N1c1ccc(S(=O)(=O)Nc2ncccn2)cc1`, the IC50 is more than 100 µM in the experiment on MCF7 [1] and 59 µM in the experiment with A549 [2].
In the same order, the values of `Cc1cc(C)nc(NS(=O)(=O)c2ccc(N3C(=O)/C(=C/c4coc5ccccc5c4=O)N=C3c3ccc(Cl)cc3)cc2)n1` are 93.9 µM and 52.6 µM.
The matching figures for `O=C1/C(=C/c2coc3ccccc3c2=O)N=C(c2ccc(Cl)cc2)N1c1ccc(S(=O)(=O)Nc2nccs2)cc1`: more than 100 µM and more than 100 µM.
In the same order, the values of `O=C1/C(=C/c2coc3ccccc3c2=O)N=C(c2ccc(Cl)cc2)N1c1ccc(S(=O)(=O)Nc2ccccn2)cc1` are more than 100 µM and more than 100 µM.
The compound `COc1cccc2c1C(=O)c1c(O)c3c(c(O)c1C2=O)C[C@@](O)(C(=O)CO)C[C@@H]3O[C@H]1C[C@H](N)[C@H](O)[C@H](C)O1` [DOXORUBICIN] came in with a half-maximal inhibitory concentration (IC50) in the experiment with A549 [2] of 26.8 µM.
